Sampled rows, rich in hits. Any-hit rate of the full collection: about 1.8%.
HKDC1 inhibitor = inhibitors of human hexokinase HKDC1; inhibition, % at 20 µM; actives 0.16% (n = 340,000); recombinant HKDC1, G6PDH/diaphorase resazurin coupled fluorescence; Q2TB90;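 active = inhibition above about 35% when tested at 20 µM, limit read from the data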;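 note: plate controls were DMSO wells with enzyme for no effect and DMSO wells lacking enzyme for full effect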
Target sequence (Q2TB90 whole entry, looked up): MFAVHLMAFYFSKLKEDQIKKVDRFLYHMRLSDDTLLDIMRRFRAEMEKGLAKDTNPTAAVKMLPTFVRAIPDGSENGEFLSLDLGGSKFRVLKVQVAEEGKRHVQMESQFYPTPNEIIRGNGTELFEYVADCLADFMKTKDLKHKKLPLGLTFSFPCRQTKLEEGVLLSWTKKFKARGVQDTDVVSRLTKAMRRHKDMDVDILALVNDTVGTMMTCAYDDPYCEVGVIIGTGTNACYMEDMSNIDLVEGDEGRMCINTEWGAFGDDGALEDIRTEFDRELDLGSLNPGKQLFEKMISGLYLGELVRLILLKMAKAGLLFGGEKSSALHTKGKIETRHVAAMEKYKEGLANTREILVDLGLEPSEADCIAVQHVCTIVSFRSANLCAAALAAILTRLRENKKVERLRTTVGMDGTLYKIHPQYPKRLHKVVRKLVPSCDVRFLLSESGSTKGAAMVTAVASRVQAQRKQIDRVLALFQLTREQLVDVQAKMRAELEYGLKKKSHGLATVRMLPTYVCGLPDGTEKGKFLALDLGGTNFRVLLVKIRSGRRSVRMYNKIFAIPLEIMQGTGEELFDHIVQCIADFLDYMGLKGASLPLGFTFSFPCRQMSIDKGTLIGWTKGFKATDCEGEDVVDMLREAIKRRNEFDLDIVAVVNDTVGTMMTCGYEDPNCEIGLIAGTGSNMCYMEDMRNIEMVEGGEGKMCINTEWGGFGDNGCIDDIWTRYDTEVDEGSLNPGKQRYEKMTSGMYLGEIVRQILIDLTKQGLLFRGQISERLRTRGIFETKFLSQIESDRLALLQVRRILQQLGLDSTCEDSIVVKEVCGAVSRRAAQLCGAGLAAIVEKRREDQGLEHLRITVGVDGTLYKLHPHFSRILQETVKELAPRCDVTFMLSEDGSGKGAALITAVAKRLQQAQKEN
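Test system: Recombinant HKDC1 (HK5) hexokinase enzyme, produced in-house | Input: HKDC1 at 5 µg/mL | Buffer or medium: Tris pH 8.0 buffer with MgCl2, Tween-20, BSA, BME | Schedule: 90 min reaction incubation at room temperature, dark | Technique: Resazurin-to-resorufin fluorescence via G6PDH and diaphorase coupling, 525/613 nm | Controls: DMSO wells with and without enzyme mix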
LMPTP inh = LMPTP (human) inhibition; recombinant LMPTP-A, OMFP fluorogenic substrate, fluorescence intensity; actives 0.22% (n = 360,000); P24666; inhibition, % at 20 µM;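 active = compounds that cut the enzyme signal by at least half of the control window in the single-dose screen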;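 note: plate controls were DMSO wells with enzyme plus substrate for no effect and substrate without enzyme for full effect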
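Buffer or medium: Bis-Tris pH 6.0, DTT, detergent; Assay system: LMPTP-A enzyme; Quantity: 0.625 nM enzyme; Detection: endpoint fluorescence intensity; Times: 50 min dark incubation at room temperature; Controls: substrate-only low control, DMSO enzyme-plus-substrate high control; Doses: single 20 µM dose; Read-out: percent inhibition versus substrate-only and uninhibited controls; Reagent: 400 µM OMFP.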
STEP inh = inhibitors of human striatal-enriched phosphatase STEP; P54829; recombinant STEP, OMFP fluorogenic substrate, fluorescence; inhibition, % at 20 µM; actives 0.25% (n = 360,000);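 active = inhibition at 20 µM, scaled per plate between control wells, above about 37%, limit read from the data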;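 note: 0% = DMSO with enzyme and substrate and 100% = substrate only without enzyme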
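System: STEP phosphatase, cell-free reaction; Buffer or medium: Bis-Tris pH 6.0 buffer with DTT, detergent; Incubation: 20 min at room temperature, dark; Measured by: fluorescence, 480/540 nm.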
DNMT1 inh = DNMT1 (human) enzyme inhibition; P26358; inhibition (reported as % activation of signal), % at 10 µM; actives 0.83% (n = 360,000); DNMT1 molecular beacon, Hinp1I cleavage, fluorescence; in the data active = inhibition above about 50%
Scp-1 inhibitor = Scp-1 (human) phosphatase inhibition; Q9GZU7; Recombinant Scp1, phosphopeptide, malachite green phosphate absorbance; inhibition, % at 20 µM; actives 0.88% (n = 340,000); AID 493091;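 active = inhibition above about 50% at 20 µM, limit read from the data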;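 note: plate controls were DMSO wells with enzyme for no effect and wells lacking enzyme for full effect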
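Test system: SCP-1 phosphatase catalytic domain, residues 76-261 | Compound dosing: One concentration, 20 µM, with 1.0% DMSO | Schedule: 45 min room-temperature reaction, 5 min colour, 30 min stabiliser | Detection: Absorbance at 630 nm | Read-out basis: % inhibition of SCP-1 phosphate liberation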
SUMO1 PPI mod = alters human SUMO1 binding to SIM partners; P63165; SUMO1 binding to a labelled peptide, TR-FRET, 1 h; inhibition, % at 20 µM; actives 0.33% (n = 360,000); AID 602429; in the data active = inhibition above about 37%
Beacon interf DR = beacon fluorescence artifact, dose response counter-screen. shares compounds with DNMT1 inh. molecular beacon fluorescence, spectral interference counter-screen. IC50, µM. 200 tested, under 10 active; call rule not given here
DNMT1 confirm = DNMT1 inhibition confirmation, single concentration. inhibition, % at 10 µM. actives 8% (n = 2,300). shares compounds with DNMT1 inh. DNMT1 molecular beacon HinP1I cleavage, fluorescence. AID 602385;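 active = average inhibition of at least 30% in the single-concentration confirmation test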
Beacon interf = counter-screen for DNMT1 inhibitors: spectral interference. shares compounds with DNMT1 inh. DNMT1 molecular beacon spectral interference counterscreen, fluorescence 485/520. activation (fluorescence interference), % at 10 µM. actives 1% (n = 2,300). AID 602387;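 active = activation of at least 30% at 10 µM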;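 note: DNMT1 catalytic domain with a HinP1I cleavage step and a FAM/dabcyl DNA beacon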
* = called active by the depositor; · = not tested or not shown.

SMILES	HKDC1 inhibitor	LMPTP inh	STEP inh	DNMT1 inh	Scp-1 inhibitor	SUMO1 PPI mod	DNMT1 confirm	Beacon interf	others
COc1ccc(OC)c(-n2c(SCC(=O)Nc3cccc(S(N)(=O)=O)c3)nc3ccccc3c2=O)c1	-2	1	13	67*	-4	3	2	2
O=C(CN1C(=O)/C(=C/c2ccco2)SC1=S)Nc1ccc(O)c(C(=O)O)c1	17	34	60*	87*	63*	84*	11	-2
Nc1c(C(=O)O)sc2nc3c(cc12)CCCC3	-3	-2	3	7	-5	2	·	·
CCCCN(C(=O)c1cccc(-n2cccc2)c1)c1c(N)n(Cc2ccccc2)c(=O)[nH]c1=O	·	10	7	92*	·	33	7	0
CC[n+]1c(C)sc2c(C)cc(C)cc21	0	-2	-4	-1	0	2	·	·
COc1ccc(-c2csc(NC(=O)CN3C(=O)NC4(CCCC4)C3=O)n2)cc1OC	0	1	0	-2	-2	-2	·	·
O=C1COc2ccc(C(=O)COC(=O)/C=C/c3ccc(Br)o3)cc2N1	21	71*	30	100*	81*	81*	27	-4	Beacon interf DR=>99
O=c1[nH]c(Nc2ccccc2)cc2cc(Br)ccc12	8	32	29	92*	2	37	0	0
CCCCn1c(N)c(N(CC(C)C)C(=O)c2cccc(S(=O)(=O)N(CC)c3ccccc3)c2)c(=O)[nH]c1=O	-2	-1	-2	5	-2	1	·	·
C#CCN(Cc1ccco1)C(=O)c1cc(COc2cccc3cccnc23)on1	·	0	3	0	·	-1	·	·
C=CCN(c1nc(C)cc(OC)n1)S(=O)(=O)c1ccc(C)cc1	5	1	-1	97*	-4	1	1	5
Cc1ccc(NC(=O)C(=O)NN)cc1	-6	-2	-3	75*	-4	5	3	-1
Cn1c(=O)c2[nH]c(CCCCCCCc3nc4ccccc4[nH]3)nc2n(C)c1=O	-2	2	0	0	5	2	·	·
COc1ccc(C(=O)OCC(=O)Nc2ncc([N+](=O)[O-])s2)cc1OC	14	23	17	99*	51*	28	86*	-4	Beacon interf DR=>99
Cn1c(N)c(C(=O)COC(=O)/C=C/c2ccccc2F)c(=O)n(C)c1=O	-4	1	-4	-4	-15	-11	·	·
CCN1C(=O)c2cccc3c(Cl)ccc(c23)C1=O	-4	0	-2	4	-5	-32	·	·
CC[C@H](C)[C@H](NC(=O)[C@H](Cc1ccc(O)cc1)NC(=O)[C@@H](N)C(C)C)C(=O)N[C@@H](Cc1cnc[nH]1)C(=O)N1CCC[C@H]1C(=O)N[C@@H](Cc1ccccc1)C(=O)O	-4	-1	1	0	-6	4	·	·
Cc1cc2nc(NC(=O)C3(C)CCN3C(=O)C(C)C)[nH]c2cc1C (stereo not drawn)	·	0	4	4	·	-5	·	·
COC(=O)NC1CCC(CC2CCC(NC(=O)OC)CC2)CC1 (stereo not drawn)	-1	0	8	2	-5	0	·	·
CC(C)Oc1cccc(C(=O)Nc2nnc([C@@H]3C[C@H](O)[C@@H](CO)O3)s2)c1	·	-1	1	3	·	1	·	·
O=C(c1cccc(-n2cccc2)c1)N1CCN(S(=O)(=O)c2ccccc2)CC1	·	38	13	97*	·	76*	12	0
CCN(CC)c1ccc2cc(C=O)c(=O)oc2c1	-7	5	-46	71*	19	-37	39*	59*
COc1ccc2c(c1)c1c(c(=O)n(-c3ccc(C)cc3)c(=O)n1CC(=O)NCC1CCCO1)n2C (stereo not drawn)	·	0	-1	98*	·	-17	2	2
O=C(c1ccc(F)cc1)C1CCN(C(=O)c2ccc(Cl)cc2)CC1	8	0	1	-2	1	3	·	·
Cc1ccnc(SCC(=O)Nc2sccc2C#N)n1	-1	1	-1	1	4	8	·	·
SMILES	HKDC1 inhibitor	LMPTP inh	STEP inh	DNMT1 inh	Scp-1 inhibitor	SUMO1 PPI mod	DNMT1 confirm	Beacon interf	others
CC(=O)NCCC(=O)Nc1cccc(S(=O)(=O)N(C)c2ccccc2)c1	5	0	-2	56*	3	0	3	1
COC(=O)C1(C)CCCC2(C)C3CCC(C(C)C)C(CO)C3C(CO)CC12 (stereo not drawn)	·	-1	-6	-9	·	9	·	·
O=C(NCCN1CCC(n2c(=O)[nH]c3ccccc32)CC1)c1c(F)cccc1F	·	2	·	·	·	2	·	·
Cc1ccc(C2C(/C=C3/SC(=S)NC3=O)=C(c3cccs3)Oc3ccccc32)cc1 (stereo not drawn)	3	7	0	83*	0	1	72*	-13	Beacon interf DR=>99
CC1=CN2C(=N)/C(=C\c3cn(CCCOc4ccccc4)c4ccccc34)C(=O)N=C2S1	-9	0	-1	0	2	2	·	·
Cc1nnsc1-c1onc(C)c1C(=O)O/N=C/c1ccc(Cl)cc1	0	-1	-2	4	1	-3	·	·
COc1ccc(S(=O)(=O)NCc2nc3nc(C)cc(C)n3n2)cc1OC	-3	-1	1	-3	-7	-1	·	·
O=C(O)c1ccccc1-c1ccccc1C(=O)Nc1ccc2c(c1)C(O)c1ccccc1-2 (stereo not drawn)	·	-1	0	0	·	9	·	·
Nc1cc(S(=O)(=O)O)cc([N+](=O)[O-])c1O	-2	1	18	66*	34	-3	72*	-5	Beacon interf DR=>99
CCOC(=O)CSc1nc2cc(S(=O)(=O)N3CCOCC3)ccc2n1CC	-7	-10	2	-2	-11	-27	·	·
COc1ccccc1-n1c(SCC(=O)NCc2ccc3c(c2)OCO3)nc2cc([N+](=O)[O-])ccc21	-9	4	1	90*	-1	-3	8	7
Cc1nc(C)c(C(=O)Nc2nc3c(C)cccc3s2)o1	-2	5	7	79*	49	17	10	0
COc1cccc(C(=O)Nc2ccc(S(=O)(=O)NCc3ccco3)cc2)c1	-2	0	-4	8	-4	-2	·	·
CCNC(=O)N(C)c1c(CC)nc2ccc(C(=O)N3CCN(S(=O)(=O)CC)CC3)cn12	·	-2	-2	53*	·	-5	7	4
